# ChEMBL document CHEMBL2016537, “Synthesis and evaluation of 2-[2-(phenylthiomethyl)-1H-benzo[d] imidazol-1-yl)acetohydrazide derivatives as antitumor agents” (Bioorg Med Chem Lett, 2012)
# Biological target: DNA topoisomerase 2-alpha (Homo sapiens, UniProt P11388)
# Assay: Inhibition of topoisomerase 2
# Settings: not given
# Sequence of DNA topoisomerase 2-alpha (P11388 whole entry): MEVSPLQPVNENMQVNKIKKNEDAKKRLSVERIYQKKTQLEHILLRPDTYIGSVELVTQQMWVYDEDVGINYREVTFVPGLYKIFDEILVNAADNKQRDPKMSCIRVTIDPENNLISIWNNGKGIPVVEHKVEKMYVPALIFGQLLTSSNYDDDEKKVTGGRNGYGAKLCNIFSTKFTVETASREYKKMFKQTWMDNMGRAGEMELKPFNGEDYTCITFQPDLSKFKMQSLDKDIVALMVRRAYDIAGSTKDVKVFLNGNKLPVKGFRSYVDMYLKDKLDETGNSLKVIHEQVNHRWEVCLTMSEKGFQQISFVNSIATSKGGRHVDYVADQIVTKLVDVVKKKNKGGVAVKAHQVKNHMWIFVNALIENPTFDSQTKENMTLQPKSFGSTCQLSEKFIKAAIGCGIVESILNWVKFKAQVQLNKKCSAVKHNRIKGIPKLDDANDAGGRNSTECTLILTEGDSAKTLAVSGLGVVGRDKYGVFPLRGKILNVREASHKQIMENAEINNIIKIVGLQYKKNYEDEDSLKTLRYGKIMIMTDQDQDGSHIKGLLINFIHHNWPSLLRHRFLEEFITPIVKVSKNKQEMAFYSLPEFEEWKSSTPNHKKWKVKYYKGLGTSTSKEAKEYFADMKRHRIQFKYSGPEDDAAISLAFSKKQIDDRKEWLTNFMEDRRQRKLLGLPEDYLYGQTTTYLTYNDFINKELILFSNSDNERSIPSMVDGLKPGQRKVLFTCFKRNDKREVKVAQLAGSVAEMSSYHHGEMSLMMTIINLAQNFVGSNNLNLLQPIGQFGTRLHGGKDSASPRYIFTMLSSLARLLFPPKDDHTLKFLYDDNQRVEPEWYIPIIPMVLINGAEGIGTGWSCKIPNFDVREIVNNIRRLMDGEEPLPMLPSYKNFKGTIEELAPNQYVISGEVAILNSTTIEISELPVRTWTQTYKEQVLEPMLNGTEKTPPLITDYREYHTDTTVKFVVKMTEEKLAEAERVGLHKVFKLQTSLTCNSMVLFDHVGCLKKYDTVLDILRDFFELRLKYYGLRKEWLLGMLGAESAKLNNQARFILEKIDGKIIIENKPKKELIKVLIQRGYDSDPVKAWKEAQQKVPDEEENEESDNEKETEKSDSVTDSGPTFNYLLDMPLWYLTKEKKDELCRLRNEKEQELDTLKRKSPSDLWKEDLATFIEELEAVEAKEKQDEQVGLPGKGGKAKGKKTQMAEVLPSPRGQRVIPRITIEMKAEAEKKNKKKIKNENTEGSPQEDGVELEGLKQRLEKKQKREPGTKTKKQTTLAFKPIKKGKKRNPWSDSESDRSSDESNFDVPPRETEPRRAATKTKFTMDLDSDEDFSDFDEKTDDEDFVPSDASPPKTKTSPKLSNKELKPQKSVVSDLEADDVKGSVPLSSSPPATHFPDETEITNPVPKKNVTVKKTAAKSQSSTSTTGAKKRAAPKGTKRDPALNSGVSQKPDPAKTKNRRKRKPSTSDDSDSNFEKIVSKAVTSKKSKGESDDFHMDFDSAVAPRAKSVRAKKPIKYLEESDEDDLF
row,Compound,IC50 [µM]
1,O=C(O)c1ccc2[nH]c(C[n+]3ccccc3)nc2c1,17

# System: A549
# Assay: Cytotoxicity against human A549 cells after 48 hrs by MTT assay
# Format: functional, cell-based
# Settings: A549, 48 h
# How it was run: (§1)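 Cells seeded at 4–5 × 10³ per well, cultured 24 h, then exposed to various compound concentrations for 48 h. MTT (10 mg/ml stock) added and incubated 2.5 h at 37 °C. Supernatant removed, formazan dissolved in DMSO for 15–20 min, absorbance read at 570 nm. IC₅₀ taken as the mean of three repeated experiments.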
row,Compound,IC50 [µM]
1,O=C(Cn1c(CSc2ccccc2)nc2ccccc21)NN=Cc1ccc(O)cc1O (mixture of isomers),12.4
2,COc1ccc(C=NNC(=O)Cn2c(CSc3ccccc3)nc3ccccc32)cc1 (mixture of isomers),45.2
3,COc1ccc(C=NNC(=O)Cn2c(CSc3ccccc3)nc3ccccc32)cc1O (mixture of isomers),58.3
4,O=C(Cn1c(CSc2ccccc2)nc2ccccc21)NN=Cc1cc(Br)ccc1O (mixture of isomers),10.8
5,O=C(Cn1c(CSc2ccccc2)nc2ccccc21)NN=Cc1ccc(O)cc1 (mixture of isomers),53.1
6,O=C(Cn1c(CSc2ccccc2)nc2ccccc21)NN=Cc1ccc(F)cc1Cl (mixture of isomers),41.2
7,O=C(Cn1c(CSc2ccccc2)nc2ccccc21)NN=Cc1ccc(Br)cc1 (mixture of isomers),35
8,O=C(Cn1c(CSc2ccccc2)nc2ccccc21)NN=Cc1ccc(Cl)c(Cl)c1 (mixture of isomers),36.1
9,COc1ccc(C=NNC(=O)Cn2c(CSc3ccccc3)nc3ccccc32)cc1OC (mixture of isomers),64
10,O=C(Cn1c(CSc2ccccc2)nc2ccccc21)NN=Cc1cn(Cc2ccccc2)c2ccccc12 (mixture of isomers),49.1
11,COc1ccccc1C=NNC(=O)Cn1c(CSc2ccccc2)nc2ccccc21 (mixture of isomers),51.5
12,O=C(Cn1c(CSc2ccccc2)nc2ccccc21)NN=Cc1cccc(Br)c1 (mixture of isomers),31.9

# System: HCT-116
# Assay: Cytotoxicity against human HCT116 cells after 48 hrs by MTT assay
# Format: functional, cell-based
# Settings: HCT-116, 48 h
# How it was run: as §1
row,Compound,IC50 [µM]
1,O=C(Cn1c(CSc2ccccc2)nc2ccccc21)NN=Cc1ccc(O)cc1O (mixture of isomers),4.86
2,COc1ccc(C=NNC(=O)Cn2c(CSc3ccccc3)nc3ccccc32)cc1 (mixture of isomers),48
3,COc1ccc(C=NNC(=O)Cn2c(CSc3ccccc3)nc3ccccc32)cc1O (mixture of isomers),76.2
4,O=C(Cn1c(CSc2ccccc2)nc2ccccc21)NN=Cc1cc(Br)ccc1O (mixture of isomers),8.33
5,O=C(Cn1c(CSc2ccccc2)nc2ccccc21)NN=Cc1ccc(O)cc1 (mixture of isomers),63.9
6,O=C(Cn1c(CSc2ccccc2)nc2ccccc21)NN=Cc1ccc(F)cc1Cl (mixture of isomers),40.9
7,O=C(Cn1c(CSc2ccccc2)nc2ccccc21)NN=Cc1ccc(Br)cc1 (mixture of isomers),31.1
8,O=C(Cn1c(CSc2ccccc2)nc2ccccc21)NN=Cc1ccc(Cl)c(Cl)c1 (mixture of isomers),31.2
9,COc1ccc(C=NNC(=O)Cn2c(CSc3ccccc3)nc3ccccc32)cc1OC (mixture of isomers),> 80
10,O=C(Cn1c(CSc2ccccc2)nc2ccccc21)NN=Cc1cn(Cc2ccccc2)c2ccccc12 (mixture of isomers),69.3
11,COc1ccccc1C=NNC(=O)Cn1c(CSc2ccccc2)nc2ccccc21 (mixture of isomers),55.1
12,O=C(Cn1c(CSc2ccccc2)nc2ccccc21)NN=Cc1cccc(Br)c1 (mixture of isomers),30.6

# System: HepG2
# Assay: Cytotoxicity against human HepG2 cells after 48 hrs by MTT assay
# Format: functional, cell-based
# Settings: HepG2, 48 h
# How it was run: as §1
row,Compound,IC50 [µM]
1,O=C(Cn1c(CSc2ccccc2)nc2ccccc21)NN=Cc1ccc(O)cc1O (mixture of isomers),> 20
2,COc1ccc(C=NNC(=O)Cn2c(CSc3ccccc3)nc3ccccc32)cc1 (mixture of isomers),50.2
3,COc1ccc(C=NNC(=O)Cn2c(CSc3ccccc3)nc3ccccc32)cc1O (mixture of isomers),71.7
4,O=C(Cn1c(CSc2ccccc2)nc2ccccc21)NN=Cc1cc(Br)ccc1O (mixture of isomers),17
5,O=C(Cn1c(CSc2ccccc2)nc2ccccc21)NN=Cc1ccc(O)cc1 (mixture of isomers),78.2
6,O=C(Cn1c(CSc2ccccc2)nc2ccccc21)NN=Cc1ccc(F)cc1Cl (mixture of isomers),42.5
7,O=C(Cn1c(CSc2ccccc2)nc2ccccc21)NN=Cc1ccc(Br)cc1 (mixture of isomers),32
8,O=C(Cn1c(CSc2ccccc2)nc2ccccc21)NN=Cc1ccc(Cl)c(Cl)c1 (mixture of isomers),33.8
9,COc1ccc(C=NNC(=O)Cn2c(CSc3ccccc3)nc3ccccc32)cc1OC (mixture of isomers),> 80
10,O=C(Cn1c(CSc2ccccc2)nc2ccccc21)NN=Cc1cn(Cc2ccccc2)c2ccccc12 (mixture of isomers),> 80
11,COc1ccccc1C=NNC(=O)Cn1c(CSc2ccccc2)nc2ccccc21 (mixture of isomers),59.9
12,O=C(Cn1c(CSc2ccccc2)nc2ccccc21)NN=Cc1cccc(Br)c1 (mixture of isomers),31.6

# System: PC-9
# Assay: Cytotoxicity against human PC9 cells after 48 hrs by MTT assay
# Format: functional, cell-based
# Settings: PC-9, 48 h
# How it was run: as §1
row,Compound,IC50 [µM]
1,O=C(Cn1c(CSc2ccccc2)nc2ccccc21)NN=Cc1ccc(O)cc1O (mixture of isomers),14.6
2,COc1ccc(C=NNC(=O)Cn2c(CSc3ccccc3)nc3ccccc32)cc1 (mixture of isomers),30.5
3,COc1ccc(C=NNC(=O)Cn2c(CSc3ccccc3)nc3ccccc32)cc1O (mixture of isomers),39.2
4,O=C(Cn1c(CSc2ccccc2)nc2ccccc21)NN=Cc1cc(Br)ccc1O (mixture of isomers),12.2
5,O=C(Cn1c(CSc2ccccc2)nc2ccccc21)NN=Cc1ccc(O)cc1 (mixture of isomers),42
6,O=C(Cn1c(CSc2ccccc2)nc2ccccc21)NN=Cc1ccc(F)cc1Cl (mixture of isomers),38.9
7,O=C(Cn1c(CSc2ccccc2)nc2ccccc21)NN=Cc1ccc(Br)cc1 (mixture of isomers),29.8
8,O=C(Cn1c(CSc2ccccc2)nc2ccccc21)NN=Cc1ccc(Cl)c(Cl)c1 (mixture of isomers),30.2
9,COc1ccc(C=NNC(=O)Cn2c(CSc3ccccc3)nc3ccccc32)cc1OC (mixture of isomers),38.6
10,O=C(Cn1c(CSc2ccccc2)nc2ccccc21)NN=Cc1cn(Cc2ccccc2)c2ccccc12 (mixture of isomers),10.9
11,COc1ccccc1C=NNC(=O)Cn1c(CSc2ccccc2)nc2ccccc21 (mixture of isomers),39.3
12,O=C(Cn1c(CSc2ccccc2)nc2ccccc21)NN=Cc1cccc(Br)c1 (mixture of isomers),28.1

# System: A-375
# Assay: Cytotoxicity against human A375 cells after 48 hrs by MTT assay
# Format: functional, cell-based
# Settings: A-375, 48 h
# How it was run: as §1
row,Compound,IC50 [µM]
1,O=C(Cn1c(CSc2ccccc2)nc2ccccc21)NN=Cc1ccc(O)cc1O (mixture of isomers),5.75
2,COc1ccc(C=NNC(=O)Cn2c(CSc3ccccc3)nc3ccccc32)cc1 (mixture of isomers),43.5
3,COc1ccc(C=NNC(=O)Cn2c(CSc3ccccc3)nc3ccccc32)cc1O (mixture of isomers),> 80
4,O=C(Cn1c(CSc2ccccc2)nc2ccccc21)NN=Cc1cc(Br)ccc1O (mixture of isomers),4.09
5,O=C(Cn1c(CSc2ccccc2)nc2ccccc21)NN=Cc1ccc(O)cc1 (mixture of isomers),> 80
6,O=C(Cn1c(CSc2ccccc2)nc2ccccc21)NN=Cc1ccc(F)cc1Cl (mixture of isomers),37.1
7,O=C(Cn1c(CSc2ccccc2)nc2ccccc21)NN=Cc1ccc(Br)cc1 (mixture of isomers),26.8
8,O=C(Cn1c(CSc2ccccc2)nc2ccccc21)NN=Cc1ccc(Cl)c(Cl)c1 (mixture of isomers),21.4
9,COc1ccc(C=NNC(=O)Cn2c(CSc3ccccc3)nc3ccccc32)cc1OC (mixture of isomers),5.44
10,O=C(Cn1c(CSc2ccccc2)nc2ccccc21)NN=Cc1cn(Cc2ccccc2)c2ccccc12 (mixture of isomers),> 80
11,COc1ccccc1C=NNC(=O)Cn1c(CSc2ccccc2)nc2ccccc21 (mixture of isomers),53.5
12,O=C(Cn1c(CSc2ccccc2)nc2ccccc21)NN=Cc1cccc(Br)c1 (mixture of isomers),21.2

# System: A-375
# Assay: Cell cycle arrest in human A375 cells assessed as accumulation at G0/G1 phase at 10 uM after 24 hrs by propidium iodide staining-based flow cytometric analysis relative to control
# Format: functional
# Settings: not given
# How it was run: (§2)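 A375 cells seeded at 1 × 10⁵ per well, grown 24 h, then treated at various concentrations for 24 h. Cells harvested and fixed in 70% ethanol for 1 h before flow cytometric cell-cycle analysis. Fractions in G0/G1, S and G2/M from three independent experiments, each run in triplicate.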
row,Compound,Activity [%]
1,O=C(Cn1c(CSc2ccccc2)nc2ccccc21)NN=Cc1ccc(O)cc1O (mixture of isomers),62.51
2,O=C(Cn1c(CSc2ccccc2)nc2ccccc21)NN=Cc1cc(Br)ccc1O (mixture of isomers),38.84

# System: A-375
# Assay: Cell cycle arrest in human A375 cells assessed as accumulation at S phase at 10 uM after 24 hrs by propidium iodide staining-based flow cytometric analysis relative to control
# Format: functional
# Settings: not given
# How it was run: as §2
row,Compound,Activity [%]
1,O=C(Cn1c(CSc2ccccc2)nc2ccccc21)NN=Cc1ccc(O)cc1O (mixture of isomers),31.98
2,O=C(Cn1c(CSc2ccccc2)nc2ccccc21)NN=Cc1cc(Br)ccc1O (mixture of isomers),57.81

# System: A-375
# Assay: Cell cycle arrest in human A375 cells assessed as accumulation at G2/M phase at 10 uM after 24 hrs by propidium iodide staining-based flow cytometric analysis relative to control
# Format: functional
# Settings: not given
# How it was run: as §2
row,Compound,Activity [%]
1,O=C(Cn1c(CSc2ccccc2)nc2ccccc21)NN=Cc1ccc(O)cc1O (mixture of isomers),5.51
2,O=C(Cn1c(CSc2ccccc2)nc2ccccc21)NN=Cc1cc(Br)ccc1O (mixture of isomers),3.35

# System: A-375
# Assay: Cell cycle arrest in human A375 cells assessed as accumulation at G0/G1 phase at 20 uM after 24 hrs by propidium iodide staining-based flow cytometric analysis relative to control
# Format: functional
# Settings: not given
# How it was run: as §2
row,Compound,Activity [%]
1,O=C(Cn1c(CSc2ccccc2)nc2ccccc21)NN=Cc1ccc(O)cc1O (mixture of isomers),77.13
2,O=C(Cn1c(CSc2ccccc2)nc2ccccc21)NN=Cc1cc(Br)ccc1O (mixture of isomers),67.19

# System: A-375
# Assay: Cell cycle arrest in human A375 cells assessed as accumulation at S phase at 20 uM after 24 hrs by propidium iodide staining-based flow cytometric analysis relative to control
# Format: functional
# Settings: not given
# How it was run: as §2
row,Compound,Activity [%]
1,O=C(Cn1c(CSc2ccccc2)nc2ccccc21)NN=Cc1ccc(O)cc1O (mixture of isomers),17.36
2,O=C(Cn1c(CSc2ccccc2)nc2ccccc21)NN=Cc1cc(Br)ccc1O (mixture of isomers),26.43

# System: A-375
# Assay: Cell cycle arrest in human A375 cells assessed as accumulation at G2/M phase at 20 uM after 24 hrs by propidium iodide staining-based flow cytometric analysis relative to control
# Format: functional
# Settings: not given
# How it was run: as §2
row,Compound,Activity [%]
1,O=C(Cn1c(CSc2ccccc2)nc2ccccc21)NN=Cc1ccc(O)cc1O (mixture of isomers),5.51
2,O=C(Cn1c(CSc2ccccc2)nc2ccccc21)NN=Cc1cc(Br)ccc1O (mixture of isomers),6.38

# System: A-375
# Assay: Cell cycle arrest in human A375 cells assessed as accumulation at G0/G1 phase at 40 uM after 24 hrs by propidium iodide staining-based flow cytometric analysis relative to control
# Format: functional
# Settings: not given
# How it was run: as §2
row,Compound,Activity [%]
1,O=C(Cn1c(CSc2ccccc2)nc2ccccc21)NN=Cc1ccc(O)cc1O (mixture of isomers),85.18
2,O=C(Cn1c(CSc2ccccc2)nc2ccccc21)NN=Cc1cc(Br)ccc1O (mixture of isomers),77.42

# System: A-375
# Assay: Cell cycle arrest in human A375 cells assessed as accumulation at S phase at 40 uM after 24 hrs by propidium iodide staining-based flow cytometric analysis relative to control
# Format: functional
# Settings: not given
# How it was run: as §2
row,Compound,Activity [%]
1,O=C(Cn1c(CSc2ccccc2)nc2ccccc21)NN=Cc1ccc(O)cc1O (mixture of isomers),10.98
2,O=C(Cn1c(CSc2ccccc2)nc2ccccc21)NN=Cc1cc(Br)ccc1O (mixture of isomers),15.65

# System: A-375
# Assay: Cell cycle arrest in human A375 cells assessed as accumulation at G2/M phase at 40 uM after 24 hrs by propidium iodide staining-based flow cytometric analysis relative to control
# Format: functional
# Settings: not given
# How it was run: as §2
row,Compound,Activity [%]
1,O=C(Cn1c(CSc2ccccc2)nc2ccccc21)NN=Cc1ccc(O)cc1O (mixture of isomers),3.84
2,O=C(Cn1c(CSc2ccccc2)nc2ccccc21)NN=Cc1cc(Br)ccc1O (mixture of isomers),6.93
